Tested on: 3T3-L1
Assay: Antiadipogenic activity against mouse 3T3L1 cells assessed as inhibition of differentiation after 7 days by oil-red O staining
Type: functional, cell-based
Settings: 3T3-L1, 168 h
Method in brief: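 Mouse 3T3-L1 preadipocytes grown to confluence for 48 h, then induced (day 0) in DMEM with 10% FBS, insulin 5 µg/mL, 10 µM rosiglitazone, 1 µM dexamethasone; after 48 h switched to 10% FBS/DMEM + 5 µg/mL insulin, then 10% FBS/DMEM every other day. Compounds added day 0, refreshed every 2 days. Day 7: PBS wash, 10% formalin 10 min, Oil-red O 1 h RT, dye eluted in isopropanol, A500; IC50 derived.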

Compound	IC50
C=C[C@H](/C=C\c1ccc(O)cc1)c1ccc(O)cc1 [NYASOL]	> 100 µM
C=C[C@H](/C=C\c1ccc(OC)cc1)c1ccc(O)cc1	45.9 µM
COc1ccc(CCCc2ccc(O)cc2)c(O)c1 [BROUSSONIN A]	74.5 µM
O=C(/C=C/c1ccc(O)cc1)c1ccc(O)cc1O [ISOLIQUIRITIGENIN]	96.4 µM
Oc1ccc(/C=C/c2cc(O)cc(O)c2)cc1 [RESVERATROL]	31.4 µM
COc1cc(O)ccc1C(=O)/C=C/c1ccc(O)cc1	41.8 µM
Cc1c(O)cc2c(c1O)C(=O)/C(=C/c1ccc(O)cc1)CO2	> 100 µM
O=C1/C(=C/c2ccc(O)cc2)COc2cc(O)cc(O)c21	> 100 µM
O=C(C#Cc1ccc(O)cc1)c1ccc(O)cc1 [ANEMARCHALCONYN]	5.3 µM
